Data published in publication PMC4835239 (Leukemia & lymphoma, 2015).
“Also recorded” adds a separate entry of the source.

Legend:
[1] = tested on: relapsed/refractory CLL or small lymphocytic lymphoma (SLL); assay: Response assessment by IWCLL 2008 criteria; type: in vivo, human; settings: all patients
[2] = tested on: chymotrypsin-like proteasome activity of CLL cells; assay: Proteasome activity assay in CLL cells from patient samples; type: in vivo, human
Procedure, shortened: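 Chymotrypsin-like proteasome activity was measured in CLL cells from patient whole blood with a validated commercial assay. Samples were taken at screening, pre- and post-dose day 1, pre-dose day 2, and pre- and post-dose days 8 and 9 of cycle 1. Dosing was a 30-min IV infusion, 20 mg/m2 on days 1–2, then 27, 36, 45 or 56 mg/m2 by cohort from day 8.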

[3] = tested on: CLL cells; settings: cited from earlier work
[4] = tested on: patients with relapsed/refractory CLL or small lymphocytic lymphoma (SLL); assay: Phase I dose-escalation trial: toxicity assessment; type: in vivo
[5] = tested on: CLL; settings: patients with CLL; cited from earlier work
[6] = tested on: CLL cells; settings: bortezomib; cited from earlier work
[7] = tested on: myeloma cells; settings: bortezomib; cited from earlier work

## CC(C)C[C@H](NC(=O)[C@H](CCc1ccccc1)NC(=O)CN1CCOCC1)C(=O)N[C@@H](Cc1ccccc1)C(=O)N[C@@H](CC(C)C)C(=O)[C@@]1(C)CO1 [Carfilzomib]
[1]
  Objective partial or complete responses (IWCLL 2008): No objective partial or complete responses were observed
[2]; by 24 hours after dosing
  Chymotrypsin-like proteasome activity: partially recovered; also recorded: recovered partially
[2]; by day 8
  Chymotrypsin-like proteasome activity: rebound higher than pretreatment levels; also recorded: completely
[3]
  Cytotoxicity against CLL cells in vitro: significant cytotoxicity
[3]; human versus fetal bovine serum
  Effect of human serum on cytotoxic activity against CLL cells: unaffected by human serum
[4]; doses up to 56 mg/m^2 twice weekly for 3 weeks of a 4 week cycle
  Maximum tolerated dose (MTD): No maximum tolerated dose of carfilzomib was identified
[4]; grade 3, total n=19
  Dyspnea, incidence: 1 number of patients
  Febrile neutropenia, incidence: 1 number of patients
[4]; human, in vivo
  Grade of electrolyte disturbances: ≤ 2 grade
[4]; in vivo
  Infusion reaction or tumor lysis syndrome: No patient experienced an infusion reaction or tumor lysis syndrome

## CC(C)C[C@H](NC(=O)[C@H](Cc1ccccc1)NC(=O)c1cnccn1)B(O)O [bortezomib]
[5]
  Objective clinical responses: no objective clinical responses

## O=c1c(O)c(-c2ccc(O)c(O)c2)oc2cc(O)cc(O)c12 [quercetin]
[6]
  Level of quercetin required to inhibit apoptosis: 20 μm
[7]
  Level of quercetin required to inhibit apoptosis: 40 μm
